{"source": "ChEMBL document CHEMBL5303300", "about": "“EUbOPEN Chemogenomics Library - Multiplex” (2023)", "key": {"[1]": {"tested_on": "Fibroblast", "experiment": "Multiplex assay against human fibroblast", "format": "toxicity, cell-based", "settings": "48 h, number of replicates 2", "procedure,_shortened": "(§1)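 Four dyes were applied at seeding to live cells: Hoechst33342, BioTracker Green Microtubule Cytoskeleton Dye, MitoTracker Red and Annexin V Alexa Fluor 680. Imaging after compound addition used a CQ1 microscope at 37°C and 5% CO2. CellPathfinder machine-learning gating then sorted cells into Hoechst high-intensity objects or normal cells, normal cells into healthy, pyknosed or fragmented nuclei, and pyknosed cells into mitotic or apoptotic, with tubulin, mitochondrial-mass and membrane-permeability phenotypes given as per cents of healthy-nucleus cells.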"}, "[2]": {"tested_on": "HEK-293T", "experiment": "Multiplex assay against HEK293T", "format": "toxicity, cell-based", "settings": "human, number of replicates 2", "procedure,_shortened": "as §1"}, "[3]": {"settings": "0 µM, compound concentration 0 uM"}, "[4]": {"settings": "1 µM, compound concentration 1 uM"}, "[5]": {"settings": "12 h, 0 µM, compound concentration 0 uM"}, "[6]": {"settings": "12 h, 1 µM, compound concentration 1 uM"}, "[7]": {"settings": "24 h, 0 µM, compound concentration 0 uM"}, "[8]": {"settings": "24 h, 1 µM, compound concentration 1 uM"}, "[9]": {"settings": "48 h, 0 µM, compound concentration 0 uM"}, "[10]": {"settings": "48 h, 1 µM, compound concentration 1 uM"}}, "note": "Values joined by “and” are separate entries in the source; they are usually repeats but may differ in a detail not shown here. Equal values may be shown once."}
{"smiles": "COc1cc(C(N)=O)ccc1Nc1ncc2c(n1)N(CCC(C)C)[C@H](C)C(=O)N2C", "values": [{"measurement": "Population Apoptotic (%)", "setting": "[1]; [3]", "value": "82% and 80%"}, {"measurement": "Population Fragmented Nuclei (%)", "setting": "[1]; [3]", "value": "64% and 84%"}, {"measurement": "Population Healthy Nuclei (%)", "setting": "[1]; [3]", "value": "21% and 9%"}, {"measurement": "Population Hoechst High Intensity Objects (%)", "setting": "[1]; [3]", "value": 0, "unit": "%"}, {"measurement": "Population Membrane Permeable-Phenotype (%)", "setting": "[1]; [3]", "value": "18% and 8%"}, {"measurement": "Population Mitochondria Different-Phenotype (%)", "setting": "[1]; [3]", "value": "0% and 8%"}, {"measurement": "Population Mitotic Cells (%)", "setting": "[1]; [3]", "value": "17% and 20%"}, {"measurement": "Population Normal (%)", "setting": "[1]; [3]", "value": 100, "unit": "%"}, {"measurement": "Population Pyknosed Nuclei (%)", "setting": "[1]; [3]", "value": "13% and 6%"}, {"measurement": "Population Tubulin-Different-Phenotype (%)", "setting": "[1]; [3]", "value": "64% and 56%"}, {"measurement": "Total Cell Count", "setting": "[1]; [3]", "value": "171 and 241"}, {"measurement": "Population Apoptotic (%)", "setting": "[1]; [4]", "value": "68% and 46%"}, {"measurement": "Population Fragmented Nuclei (%)", "setting": "[1]; [4]", "value": "18% and 25%"}, {"measurement": "Population Healthy Nuclei (%)", "setting": "[1]; [4]", "value": 66, "unit": "%"}, {"measurement": "Population Hoechst High Intensity Objects (%)", "setting": "[1]; [4]", "value": 0, "unit": "%"}, {"measurement": "Population Membrane Permeable-Phenotype (%)", "setting": "[1]; [4]", "value": "9% and 11%"}, {"measurement": "Population Mitochondria Different-Phenotype (%)", "setting": "[1]; [4]", "value": 0, "unit": "%"}, {"measurement": "Population Mitotic Cells (%)", "setting": "[1]; [4]", "value": "32% and 53%"}, {"measurement": "Population Normal (%)", "setting": "[1]; [4]", "value": 100, "unit": "%"}, {"measurement": "Population Pyknosed Nuclei (%)", "setting": "[1]; [4]", "value": "15% and 8%"}, {"measurement": "Population Tubulin-Different-Phenotype (%)", "setting": "[1]; [4]", "value": "8% and 10%"}, {"measurement": "Total Cell Count", "setting": "[1]; [4]", "value": "161 and 162"}, {"measurement": "Population Apoptotic (%)", "setting": "[2]; [5]", "value": "47% and 52%"}, {"measurement": "Population Fragmented Nuclei (%)", "setting": "[2]; [5]", "value": "3% and 2%"}, {"measurement": "Population Healthy Nuclei (%)", "setting": "[2]; [5]", "value": "86% and 88%"}, {"measurement": "Population Hoechst High Intensity Objects (%)", "setting": "[2]; [5]", "value": 2, "unit": "%"}, {"measurement": "Population Membrane Permeable-Phenotype (%)", "setting": "[2]; [5]", "value": "4% and 10%"}, {"measurement": "Population Mitochondria Different-Phenotype (%)", "setting": "[2]; [5]", "value": "31% and 35%"}, {"measurement": "Population Mitotic Cells (%)", "setting": "[2]; [5]", "value": "52% and 47%"}, {"measurement": "Population Normal (%)", "setting": "[2]; [5]", "value": 97, "unit": "%"}, {"measurement": "Population Pyknosed Nuclei (%)", "setting": "[2]; [5]", "value": "10% and 9%"}, {"measurement": "Population Tubulin-Different-Phenotype (%)", "setting": "[2]; [5]", "value": "82% and 95%"}, {"measurement": "Total Cell Count", "setting": "[2]; [5]", "value": "540 and 476"}, {"measurement": "Population Apoptotic (%)", "setting": "[2]; [6]", "value": "62% and 60%"}, {"measurement": "Population Fragmented Nuclei (%)", "setting": "[2]; [6]", "value": "1% and 4%"}, {"measurement": "Population Healthy Nuclei (%)", "setting": "[2]; [6]", "value": "73% and 75%"}, {"measurement": "Population Hoechst High Intensity Objects (%)", "setting": "[2]; [6]", "value": "8% and 7%"}, {"measurement": "Population Membrane Permeable-Phenotype (%)", "setting": "[2]; [6]", "value": 2, "unit": "%"}, {"measurement": "Population Mitochondria Different-Phenotype (%)", "setting": "[2]; [6]", "value": "38% and 28%"}, {"measurement": "Population Mitotic Cells (%)", "setting": "[2]; [6]", "value": "37% and 39%"}, {"measurement": "Population Normal (%)", "setting": "[2]; [6]", "value": "91% and 92%"}, {"measurement": "Population Pyknosed Nuclei (%)", "setting": "[2]; [6]", "value": "24% and 20%"}, {"measurement": "Population Tubulin-Different-Phenotype (%)", "setting": "[2]; [6]", "value": "64% and 58%"}, {"measurement": "Total Cell Count", "setting": "[2]; [6]", "value": "432 and 456"}, {"measurement": "Population Apoptotic (%)", "setting": "[2]; [7]", "value": "67% and 50%"}, {"measurement": "Population Fragmented Nuclei (%)", "setting": "[2]; [7]", "value": "4% and 5%"}, {"measurement": "Population Healthy Nuclei (%)", "setting": "[2]; [7]", "value": 88, "unit": "%"}, {"measurement": "Population Hoechst High Intensity Objects (%)", "setting": "[2]; [7]", "value": "3% and 2%"}, {"measurement": "Population Membrane Permeable-Phenotype (%)", "setting": "[2]; [7]", "value": "1% and 2%"}, {"measurement": "Population Mitochondria Different-Phenotype (%)", "setting": "[2]; [7]", "value": "44% and 59%"}, {"measurement": "Population Mitotic Cells (%)", "setting": "[2]; [7]", "value": "32% and 50%"}, {"measurement": "Population Normal (%)", "setting": "[2]; [7]", "value": "96% and 97%"}, {"measurement": "Population Pyknosed Nuclei (%)", "setting": "[2]; [7]", "value": 6, "unit": "%"}, {"measurement": "Population Tubulin-Different-Phenotype (%)", "setting": "[2]; [7]", "value": "81% and 96%"}, {"measurement": "Total Cell Count", "setting": "[2]; [7]", "value": "464 and 423"}, {"measurement": "Population Apoptotic (%)", "setting": "[2]; [8]", "value": "75% and 68%"}, {"measurement": "Population Fragmented Nuclei (%)", "setting": "[2]; [8]", "value": 5, "unit": "%"}, {"measurement": "Population Healthy Nuclei (%)", "setting": "[2]; [8]", "value": "69% and 76%"}, {"measurement": "Population Hoechst High Intensity Objects (%)", "setting": "[2]; [8]", "value": "8% and 6%"}, {"measurement": "Population Membrane Permeable-Phenotype (%)", "setting": "[2]; [8]", "value": 1, "unit": "%"}, {"measurement": "Population Mitochondria Different-Phenotype (%)", "setting": "[2]; [8]", "value": "34% and 32%"}, {"measurement": "Population Mitotic Cells (%)", "setting": "[2]; [8]", "value": "24% and 31%"}, {"measurement": "Population Normal (%)", "setting": "[2]; [8]", "value": "91% and 93%"}, {"measurement": "Population Pyknosed Nuclei (%)", "setting": "[2]; [8]", "value": "25% and 18%"}, {"measurement": "Population Tubulin-Different-Phenotype (%)", "setting": "[2]; [8]", "value": "38% and 35%"}, {"measurement": "Total Cell Count", "setting": "[2]; [8]", "value": "461 and 420"}, {"measurement": "Population Apoptotic (%)", "setting": "[2]; [9]", "value": "72% and 75%"}, {"measurement": "Population Fragmented Nuclei (%)", "setting": "[2]; [9]", "value": "16% and 11%"}, {"measurement": "Population Healthy Nuclei (%)", "setting": "[2]; [9]", "value": "78% and 80%"}, {"measurement": "Population Hoechst High Intensity Objects (%)", "setting": "[2]; [9]", "value": 3, "unit": "%"}, {"measurement": "Population Membrane Permeable-Phenotype (%)", "setting": "[2]; [9]", "value": "1% and 3%"}, {"measurement": "Population Mitochondria Different-Phenotype (%)", "setting": "[2]; [9]", "value": "39% and 55%"}, {"measurement": "Population Mitotic Cells (%)", "setting": "[2]; [9]", "value": "28% and 24%"}, {"measurement": "Population Normal (%)", "setting": "[2]; [9]", "value": 96, "unit": "%"}, {"measurement": "Population Pyknosed Nuclei (%)", "setting": "[2]; [9]", "value": "5% and 7%"}, {"measurement": "Population Tubulin-Different-Phenotype (%)", "setting": "[2]; [9]", "value": "63% and 89%"}, {"measurement": "Total Cell Count", "setting": "[2]; [9]", "value": "505 and 420"}, {"measurement": "Population Apoptotic (%)", "setting": "[2]; [10]", "value": "72% and 73%"}, {"measurement": "Population Fragmented Nuclei (%)", "setting": "[2]; [10]", "value": "8% and 11%"}, {"measurement": "Population Healthy Nuclei (%)", "setting": "[2]; [10]", "value": "72% and 76%"}, {"measurement": "Population Hoechst High Intensity Objects (%)", "setting": "[2]; [10]", "value": "5% and 4%"}, {"measurement": "Population Membrane Permeable-Phenotype (%)", "setting": "[2]; [10]", "value": 1, "unit": "%"}, {"measurement": "Population Mitochondria Different-Phenotype (%)", "setting": "[2]; [10]", "value": "14% and 17%"}, {"measurement": "Population Mitotic Cells (%)", "setting": "[2]; [10]", "value": "27% and 26%"}, {"measurement": "Population Normal (%)", "setting": "[2]; [10]", "value": "94% and 95%"}, {"measurement": "Population Pyknosed Nuclei (%)", "setting": "[2]; [10]", "value": "19% and 12%"}, {"measurement": "Population Tubulin-Different-Phenotype (%)", "setting": "[2]; [10]", "value": "24% and 20%"}, {"measurement": "Total Cell Count", "setting": "[2]; [10]", "value": "520 and 517"}]}
